ChEMBL document CHEMBL1687900, “Potent farnesyltransferase inhibitors with 1,4-diazepane scaffolds as novel destabilizing microtubule agents in hormone-resistant prostate cancer” (J Med Chem, 2011)
Active and inactive are the calls of the source. The rule behind the calls is not given here.

Assays:
[1] = Apparent permeability across human Caco2 cells; type: ADME, cell-based; settings: Caco-2
[2] = test system: DU-145; assay: Anticancer activity against hormone-resistant human DU145 cells assessed as cell proliferation after 72 hrs by MTT assay; type: functional, cell-based; settings: DU-145, 72 h
Method in brief: (§1)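 DU145 or PC3 cells (RPMI 1640, 10% FBS, 2 mM glutamine, 37 °C, 5% CO2) seeded at (1.6-1.8) 10^4 per well. After 72 h they were serum-deprived, and next day treated with various compound concentrations for 72 h. Viability was read by MTT (4 mg/mL, 4 h), SDS/HCl lysis and absorbance at 570 nm. Values come from at least three independent determinations.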

[3] = test system: PC-3; assay: Anticancer activity against hormone-resistant human PC3 cells assessed as cell proliferation after 72 hrs by MTT assay; type: functional, cell-based; settings: PC-3, 72 h; method in brief: as §1
[4] = Inhibition of FTase
Method in brief: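 Partially purified recombinant yeast FTase (2.2 mg/mL stock) and dansyl-GCVLS peptide (2 μM solution) were used with inhibitor in DMSO. Buffer was 50 mM Tris/HCl pH 7.5, 5.5 mM DTT, 10 mM MgCl2, 10 μM ZnCl2 and 0.08% CHAPS. Reaction was started with 10 μM FPP solution (1:10 addition). Fluorescence (ex 340 / em 486 nm) was followed 15 min at 30 °C. Values are the mean of three determinations.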

[5] = test system: DU-145; assay: Anticancer activity against hormone-resistant human DU145 cells assessed as cell proliferation at 100 uM after 72 hrs by MTT assay; type: functional; settings: DU-145, 72 h
[6] = test system: PC-3; assay: Anticancer activity against hormone-resistant human PC3 cells assessed as cell proliferation at 100 uM after 72 hrs by MTT assay; type: functional; settings: PC-3, 72 h
[7] = test system: Liver microsomes; assay: Metabolic stability of the compound in human liver microsome assessed as compound remaining; type: ADME
Method in brief: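 Metabolic stability was tested in human liver microsomes, expressed as percentage of parent compound remaining at assay end.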

[8] = test system: PC-3; assay: Induction of disorganization of tubulin in human PC3 cells assessed as microtubule bundles at 21 uM by immunofluorescence microscopy; type: functional, cell-based
Method in brief: (§2)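 PC3 cells were grown on poly-D-lysine coverslips overnight, synchronized, then exposed 24 h to compound or DMSO. They were fixed in 4% paraformaldehyde, permeabilized with 0.5% Triton X-100, and blocked 45 min in 5% BSA. Staining used Alexa 488 anti-α-tubulin (1/100). Microtubule network was examined by fluorescence microscopy.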

[9] = test system: PC-3; assay: Induction of disorganization of tubulin in human PC3 cells assessed as microtubule bundles at 18 uM by immunofluorescence microscopy; type: functional, cell-based; method in brief: as §2
[10] = test system: PC-3; assay: Induction of disorganization of tubulin in human PC3 cells assessed as decrease in microtubulin mass at 18 uM by immunofluorescence microscopy; type: functional, cell-based; method in brief: as §2
[11] = test system: DU-145; assay: Anticancer activity against human DU145 cells xenografted mouse assessed as suppression of tumor at 30 mg/kg; type: functional
[12] = test system: PC-3; assay: Anticancer activity against human PC3 cells xenografted mouse assessed as suppression of tumor at 30 mg/kg; type: functional
[13] = test system: PC-3; assay: Induction of disorganization of tubulin in human PC3 cells assessed as microtubule bundles at 75 uM after 24 hrs by immunofluorescence microscopy; type: functional, cell-based; method in brief: as §2
[14] = test system: PC-3; assay: Induction of disorganization of tubulin in human PC3 cells assessed as microtubule bundles at 32 uM by immunofluorescence microscopy; type: functional, cell-based; method in brief: as §2
[15] = test system: PC-3; assay: Induction of disorganization of tubulin in human PC3 cells assessed as decrease in microtubulin mass at 32 uM by immunofluorescence microscopy; type: functional, cell-based; method in brief: as §2

| SMILES | IC50 [2] | IC50 [3] | IC50 [4] | inhibition at 100 µM [5] | inhibition at 100 µM [6] | also measured |
| --- | --- | --- | --- | --- | --- | --- |
| CC(CCc1ccccc1)NCC(O)c1ccc(O)c(C(N)=O)c1 (configuration not stated) [LABETALOL] |  |  |  |  |  | Papp [1]: 7.3 ×10⁻⁶ cm/s |
| N#Cc1ccc(Cn2cncc2CN2CCN(C(=O)c3cccc4ccccc34)CCC2c2ccccc2)cc1 (configuration not stated) | 48 µM | 77 µM | 0.018 µM |  |  |  |
| CC(C)CC(=O)N1CCCN(Cc2cncn2Cc2ccc(C#N)cc2)CC1 |  |  | 0.205 µM | 18% | 13% |  |
| N#Cc1ccc(Cn2cncc2CN2CCCN(C(=O)c3ccccc3)CC2)cc1 |  |  | 0.008 µM | 24% | 22% |  |
| CNC(=C[N+](=O)[O-])NCCSCc1ccc(CN(C)C)o1 [RANITIDINE] |  |  |  |  |  | Papp [1]: 0.7 ×10⁻⁶ cm/s |
| N#Cc1ccc(Cn2cncc2CN2CCCN(C(=O)C34CC5CC(CC(C5)C3)C4)CC2)cc1 | 44 µM | 21 µM | 0.005 µM |  |  | Stability [7]: 1%; Papp [1]: 28.8 ×10⁻⁶ cm/s; Activity [8]: Active |
| N#Cc1ccc(Cn2cncc2CN2CCCN(C(=O)Cc3cccc4ccccc34)CC2)cc1 | 93 µM |  | 0.013 µM |  | 40% |  |
| N#Cc1ccc(Cn2cncc2CN2CCCN(C(=O)c3ccc4ccccc4c3)CC2)cc1 | 52 µM | 47 µM | 0.035 µM |  |  |  |
| N#Cc1ccc(Cn2cncc2CN2CCCN(C(=O)c3ccccc3-c3ccccc3)CC2)cc1 | 43 µM | 39 µM | 0.026 µM |  |  |  |
| CC[C@H](C)[C@@H](CO[C@@H](Cc1ccccc1)C(=O)N[C@@H](CCS(C)(=O)=O)C(=O)OC(C)C)NC[C@@H](N)CS | 78 µM | 75 µM | 0.027 µM |  |  | inhibition in vivo at 30 mg/kg [11]: 85%; inhibition in vivo at 30 mg/kg [12]: 87%; Activity [13]: Active |
| N#Cc1ccc(Cn2cncc2CN2CCCN(C(=O)c3ccccc3F)CC2)cc1 |  |  | 0.14 µM | 7% | 2% |  |
| N#Cc1ccc(Cn2cncc2CN2CCCN(C(=O)c3ccccc3Br)CC2)cc1 |  |  | 0.064 µM | 17% | 15% |  |
| N#Cc1ccc(Cn2cncc2CN2CCCN(C(=O)c3ccc(Cl)cc3Cl)CC2)cc1 | 45 µM | 26 µM | 0.041 µM |  |  |  |
| N#Cc1ccc(Cn2cncc2CN2CCC(c3ccccc3)N(C(=O)C3CCCCC3)CC2)cc1 (configuration not stated) |  |  | 0.503 µM |  | 5% |  |
| N#Cc1ccc(Cn2cncc2CN2CCCN(C(=O)c3ccc(-c4ccccc4)cc3)CC2)cc1 | 47 µM | 50 µM | 0.153 µM |  |  |  |
| CC(C)NCC(O)COc1cccc2ccccc12 (configuration not stated) [PROPRANOLOL] |  |  |  |  |  | Papp [1]: 41.1 ×10⁻⁶ cm/s |
| N#Cc1ccc(Cn2cncc2CN2CCCN(C(=O)c3ccccc3Cl)CC2)cc1 | 100 µM | 70 µM | 0.025 µM |  |  |  |
| N#Cc1ccc(Cn2cncc2CN2CCCN(C(=O)c3ccsc3)CC2)cc1 |  |  | 0.042 µM | 3% | 4% |  |
| N#Cc1ccc(Cn2cncc2CN2CCC(c3ccccc3)N(C(=O)c3ccc(Cl)cc3Cl)CC2)cc1 (configuration not stated) |  | 76 µM | 0.382 µM | 31% |  |  |
| N#Cc1ccc(Cn2cncc2CN2CCC(c3ccccc3)N(C(=O)c3ccccc3-c3ccccc3)CC2)cc1 (configuration not stated) | 47 µM | 50 µM | 0.057 µM |  |  |  |
| N#Cc1ccc(Cn2cncc2CN2CCN(C(=O)c3ccc(Cl)cc3Cl)CCC2c2ccccc2)cc1 (configuration not stated) | 44 µM | 38 µM | 0.021 µM |  |  |  |
| N#Cc1ccc(Cn2cncc2CN2CCC(c3ccccc3)N(C(=O)c3cccc4ccccc34)CC2)cc1 (configuration not stated) | 54 µM | 50 µM | 0.06 µM |  |  |  |
| N#Cc1ccc(Cn2cncc2CN2CCCN(C(=O)c3ccncc3)CC2)cc1 |  |  | 0.142 µM | 6% | 12% |  |

The next lines start with results.

| IC50 [2] | IC50 [3] | IC50 [4] | SMILES | inhibition at 100 µM [5] | inhibition at 100 µM [6] | also measured |
| --- | --- | --- | --- | --- | --- | --- |
| 29 µM | 18 µM | 0.007 µM | N#Cc1ccc(Cn2cncc2CN2CCN(C(=O)C3CCCCC3)CCC2c2ccccc2)cc1 (configuration not stated) |  |  | Stability [7]: 2%; Papp [1]: 25.1 ×10⁻⁶ cm/s; Activity [9]: Active; Activity [10]: Active |
|  | 80 µM | 0.043 µM | COc1cccc(C(=O)N2CCCN(Cc3cncn3Cc3ccc(C#N)cc3)CC2)c1OC | 44% |  |  |
| 75 µM | 80 µM | 0.079 µM | N#Cc1ccc(Cn2cncc2CN2CCC(c3ccccc3)N(C(=O)c3ccccc3)CC2)cc1 (configuration not stated) |  |  |  |
| 42 µM | 44 µM | 0.043 µM | N#Cc1ccc(Cn2cncc2CN2CCCN(C(=O)c3cccc(-c4ccccc4)c3)CC2)cc1 |  |  |  |
|  |  | 0.069 µM | N#Cc1ccc(Cn2cncc2CN2CCCN(C(=O)c3ccc(F)cc3)CC2)cc1 | 27% | 40% |  |
|  |  | 0.024 µM | N#Cc1ccc(Cn2cncc2CN2CCCN(C(=O)C3CCCCC3)CC2)cc1 | 23% | 20% |  |
| 35 µM | 50 µM | 0.017 µM | N#Cc1ccc(Cn2cncc2CN2CCN(C(=O)c3ccccc3-c3ccccc3)CCC2c2ccccc2)cc1 (configuration not stated) |  |  |  |
| 42 µM | 41 µM | 0.017 µM | N#Cc1ccc(Cn2cncc2CN2CCC(c3ccccc3)N(C(=O)C34CC5CC(CC(C5)C3)C4)CC2)cc1 (configuration not stated) |  |  |  |
| 73 µM | 33 µM | 0.009 µM | N#Cc1ccc(Cn2cncc2CN2CCN(C(=O)c3ccccc3)CCC2c2ccccc2)cc1 (configuration not stated) |  |  |  |
|  |  | 0.015 µM | Cc1cccc(C(=O)N2CCCN(Cc3cncn3Cc3ccc(C#N)cc3)CC2)c1 | 34% | 0% |  |
| 44 µM | 65 µM | 0.039 µM | N#Cc1ccc(Cn2cncc2CN2CCCN(C(=O)c3cccc4ccccc34)CC2)cc1 |  |  |  |
| 32 µM | 32 µM | 0.006 µM | N#Cc1ccc(Cn2cncc2CN2CCN(C(=O)C34CC5CC(CC(C5)C3)C4)CCC2c2ccccc2)cc1 (configuration not stated) |  |  | Stability [7]: 3%; Papp [1]: 3.6 ×10⁻⁶ cm/s; Activity [14]: Active; Activity [15]: Active |
